In brackets after ≈: the same amount, converted by molar mass.
Tests used:
[1] = system: L5178Y MDR1-transfected mouse lymphoma cells (Mus musculus); test: Antiproliferative activity against mouse MDR1-transfected L5178Y lymphoma cells after 72 hrs by MTT assay; details: L5178Y MDR1, 72 h
[2] = molecular target: ATP-dependent translocase ABCB1 (Homo sapiens, UniProt P08183); test: Inhibition of human MDR1 expressed in mouse L5178Y cells assessed as rhodamine 123 accumulation at 20 ug/ml preincubated for 10 mins before rhodamine 123 challenge measured after 20 mins by flow cytometry relative to wild type; format: cell-based
In short: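 L5178Y cells were transfected with human MDR1 via pHa MDR1/A retrovirus and kept under 60 ng/ml colchicine, alongside parental cells, in McCoy's 5A with 10% horse serum at 37 °C, 5% CO₂. Cells at 2 × 10⁶/ml in serum-free medium got compound for 10 min at room temperature, then rhodamine 123 for 20 min at 37 °C. Cells were washed twice and read by flow cytometry, with verapamil as positive control. FAR = (MDR treated/MDR control)/(parental treated/parental control). One representative experiment, 1 × 10⁴ cells.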

ATP-dependent translocase ABCB1, sequence (P08183 whole entry): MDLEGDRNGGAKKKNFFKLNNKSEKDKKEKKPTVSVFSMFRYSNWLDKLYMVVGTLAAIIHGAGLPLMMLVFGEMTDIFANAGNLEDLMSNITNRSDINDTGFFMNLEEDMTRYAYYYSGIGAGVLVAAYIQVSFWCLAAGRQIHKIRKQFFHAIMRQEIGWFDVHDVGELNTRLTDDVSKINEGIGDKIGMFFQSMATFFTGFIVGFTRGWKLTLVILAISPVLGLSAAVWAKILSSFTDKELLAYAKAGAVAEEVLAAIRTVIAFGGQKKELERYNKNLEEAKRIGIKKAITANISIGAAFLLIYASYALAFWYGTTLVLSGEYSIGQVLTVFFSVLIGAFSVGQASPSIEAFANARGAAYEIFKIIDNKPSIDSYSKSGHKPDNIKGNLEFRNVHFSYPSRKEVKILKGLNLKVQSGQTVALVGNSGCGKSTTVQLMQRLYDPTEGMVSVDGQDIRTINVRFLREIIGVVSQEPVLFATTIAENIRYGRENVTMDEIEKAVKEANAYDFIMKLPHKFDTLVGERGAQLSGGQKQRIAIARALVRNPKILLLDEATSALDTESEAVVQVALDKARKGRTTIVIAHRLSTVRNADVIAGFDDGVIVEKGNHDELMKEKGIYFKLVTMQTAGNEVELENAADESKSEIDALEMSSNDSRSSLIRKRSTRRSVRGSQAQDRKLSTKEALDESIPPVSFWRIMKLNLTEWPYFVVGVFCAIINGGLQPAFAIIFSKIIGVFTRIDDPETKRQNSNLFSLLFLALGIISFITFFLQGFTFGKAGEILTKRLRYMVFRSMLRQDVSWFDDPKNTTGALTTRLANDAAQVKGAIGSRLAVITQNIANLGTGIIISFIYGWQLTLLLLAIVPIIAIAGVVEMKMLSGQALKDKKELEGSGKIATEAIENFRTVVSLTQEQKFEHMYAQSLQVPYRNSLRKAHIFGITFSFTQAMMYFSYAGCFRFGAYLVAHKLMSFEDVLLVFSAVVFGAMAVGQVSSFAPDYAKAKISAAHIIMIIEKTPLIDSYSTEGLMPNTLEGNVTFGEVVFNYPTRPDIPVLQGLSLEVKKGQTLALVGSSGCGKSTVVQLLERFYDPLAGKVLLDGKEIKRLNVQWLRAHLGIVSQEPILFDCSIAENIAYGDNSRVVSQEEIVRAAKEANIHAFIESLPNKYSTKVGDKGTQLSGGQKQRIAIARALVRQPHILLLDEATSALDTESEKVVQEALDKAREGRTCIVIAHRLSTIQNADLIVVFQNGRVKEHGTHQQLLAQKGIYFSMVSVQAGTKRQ

Row | SMILES | IC50 [1] [µg/mL] | RFU [2]
1 | O=C(c1cc2ccccc2o1)N1N=C(c2ccccc2)CC1c1ccc(F)cc1 (centres undefined) | 9.94 (≈ 25.8 µM) | 20.06
2 | COc1ccc(C2CC(c3ccc(Cl)cc3)=NN2C(=O)c2cc3ccccc3o2)cc1OC (centres undefined) | 6.29 (≈ 13.6 µM) | 5.87
3 | O=C(c1cc2ccccc2o1)N1N=C(c2ccccc2)CC1c1ccccc1 (centres undefined) | 7.58 (≈ 20.7 µM) | 18.8
4 | COc1ccc(C2CC(c3ccccc3)=NN2C(=O)c2cc3ccccc3o2)cc1 (centres undefined) | 4.57 (≈ 11.5 µM) | 26.77
5 | Cc1ccc(C2CC(c3ccccc3)=NN2C(=O)c2cc3ccccc3o2)cc1 (centres undefined) | 16.6 (≈ 43.6 µM) | 7.59
6 | COc1ccc(C2CC(c3ccccc3)=NN2C(=O)c2cc3ccccc3o2)cc1OC (centres undefined) | 6.89 (≈ 16.2 µM) | 29.9
7 | COc1ccc(C2CC(c3ccc(F)cc3)=NN2C(=O)c2cc3ccccc3o2)cc1OC (centres undefined) | > 50 | 16.22
8 | O=C(c1cc2ccccc2o1)N1N=C(c2ccc(Cl)cc2)CC1c1ccc(Cl)cc1 (centres undefined) | 8.5 (≈ 19.5 µM) | 2.9
9 | COc1ccc(C2CC(c3ccc(Cl)cc3)=NN2C(=O)c2cc3ccccc3o2)cc1 (centres undefined) | 5.74 (≈ 13.3 µM) | 5.85
10 | O=C(c1cc2ccccc2o1)N1N=C(c2ccccc2)CC1c1ccc(Cl)cc1 (centres undefined) | 5.13 (≈ 12.8 µM) | 8.34
11 | O=C(c1cc2ccccc2o1)N1N=C(c2ccc(Cl)cc2)CC1c1ccccc1Cl (centres undefined) | 44.8 (≈ 103 µM) | 6.02
12 | O=C(c1cc2ccccc2o1)N1N=C(c2ccc(Cl)cc2)CC1c1ccccc1 (centres undefined) | 13.6 (≈ 34 µM) | 6.77
13 | O=C(c1cc2ccccc2o1)N1N=C(c2ccc(F)cc2)CC1c1ccccc1Cl (centres undefined) | 45.2 (≈ 108 µM) | 16.94
14 | O=C(c1cc2ccccc2o1)N1N=C(c2ccccc2)CC1c1ccccc1Cl (centres undefined) | 6.22 (≈ 15.5 µM) | 16.1

Now from value to molecule:

Row | IC50 [1] [µg/mL] | RFU [2] | SMILES
15 | 34.1 (≈ 76.5 µM) | 12.61 | O=C(c1cc2ccccc2o1)N1N=C(c2ccc(Cl)cc2)CC1c1ccc([N+](=O)[O-])cc1 (centres undefined)
16 | > 50 | 10.52 | Cc1ccc(C2CC(c3ccc(F)cc3)=NN2C(=O)c2cc3ccccc3o2)cc1 (centres undefined)
17 | > 50 | 14.56 | O=C(c1cc2ccccc2o1)N1N=C(c2ccc(F)cc2)CC1c1ccc(F)cc1 (centres undefined)
18 | 4.87 (≈ 11.8 µM) | 15.18 | O=C(c1cc2ccccc2o1)N1N=C(c2ccccc2)CC1c1ccc([N+](=O)[O-])cc1 (centres undefined)
19 | > 50 | 12.58 | O=C(c1cc2ccccc2o1)N1N=C(c2ccc(F)cc2)CC1c1ccc([N+](=O)[O-])cc1 (centres undefined)
20 | > 50 | 6.96 | O=C(c1cc2ccccc2o1)N1N=C(c2ccc(F)cc2)CC1c1ccc(Cl)cc1 (centres undefined)
21 | 11.8 (≈ 30.6 µM) | 15.82 | O=C(c1cc2ccccc2o1)N1N=C(c2ccc(F)cc2)CC1c1ccccc1 (centres undefined)
22 | 23 (≈ 55.5 µM) | 8.72 | COc1ccc(C2CC(c3ccc(F)cc3)=NN2C(=O)c2cc3ccccc3o2)cc1 (centres undefined)

Source: ChEMBL document CHEMBL1772951, “Synthesis of some novel benzofuran-2-yl(4,5-dihyro-3,5-substituted diphenylpyrazol-1-yl) methanones and studies on the antiproliferative effects and reversal of multidrug resistance of human MDR1-gene transfected mouse lymphoma cells in vitro” (Eur J Med Chem, 2011)
